We go through seven compounds from ChEMBL document CHEMBL2010661, “Optimization of 2,4-diarylanilines as non-nucleoside HIV-1 reverse transcriptase inhibitors” (Bioorg Med Chem Lett, 2012).

Data set [1] relates to Human immunodeficiency virus 1. Description: Antiviral activity against Human immunodeficiency virus 1 NL4-3 infected in human TZM-bl cells assessed as inhibition of viral replication. The settings on record: Human immunodeficiency virus 1, NL4-3, TZM-bl. It counts as functional, organism-based.
The nature of data set [2]: Aqueous solubility of the compound at pH 7.4 by HPLC/UV analysis. It counts as physicochemical. The settings on record: buffer.
A short description of data set [3]: Cytotoxicity against human TZM-bl cells. It counts as cell-based.
Data set [4] in a line: Selectivity index, ratio of CC50 for human TZM-bl cells to EC50 for Human immunodeficiency virus 1 NL4-3. The data set is classed as toxicity, cell-based. The conditions noted are these: read-out: Ratio CC50/EC50.
Data set [5] is described as follows: Aqueous solubility of the compound at pH 2 by HPLC/UV analysis. It counts as physicochemical. The settings on record: buffer.
Data set [6] deals with Human immunodeficiency virus 1. As to the kind of experiment: Antiviral activity against Human immunodeficiency virus 1 harboring reverse transcriptase K101E mutant. It counts as functional, organism-based. Summed up: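 EC50 against the resistant strain (RTMDR1, K101E or E138K), from experiments run at least in triplicate and reported as mean ± SD.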
Data set [7] relates to Liver microsomes. Description: Clearance in human liver microsomes at 1 uM. It counts as ADME, Microsome. Summed up:
(§1)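 1 μM compound (diluted from DMSO stock via ACN) at 37 °C in 0.1 M potassium phosphate pH 7.4 with 0.1 mg/mL human liver microsomes and 5 mM MgCl2. NADPH (1.0 mM final) started the reaction.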
A general note: Liver microsomes are vesicles of endoplasmic reticulum, rich in cytochrome P450 enzymes.

The subject of data set [8] is Human immunodeficiency virus 1. Description: Antiviral activity against multi-reverse transcriptase-resistant Human immunodeficiency virus 1. The data set is classed as functional, organism-based.
The test system of data set [9] is Liver microsomes. As to the kind of experiment: Half life in human liver microsomes at 1 uM. The data set is classed as ADME, Microsome. Put shortly: as §1
Data set [10] deals with Liver microsomes. Description: Half life in rat liver microsomes at 1 uM. It counts as ADME, Microsome. Put shortly: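 Rat liver microsome incubation of 1 μM compound at 37 °C in 0.1 M potassium phosphate pH 7.4 with 5 mM MgCl2. NADPH (1.0 mM final) started the reaction, with ice-cold ACN quench at 0–60 min, in duplicate. […] Means of at least two experiments.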
Data set [11] has as its system Human immunodeficiency virus 1. As to the kind of experiment: Antiviral activity against Human immunodeficiency virus 1 harboring reverse transcriptase E138K mutant. The data set is classed as functional, organism-based.

pEC50: −log10 of the molar value. Converted amounts (≈) assume the structure as drawn.

Usually pEC50 stands for the negative decadic logarithm of the EC50, by convention in mol/L. By solubility is commonly meant how much of the substance goes into solution per volume. Broadly, the CC50 is the concentration that lowers cell viability or growth by half. Lower therefore signals greater toxicity to the cells. With `CNC(=O)c1cc(N)c(Nc2ccc(C#N)cc2)cc1Oc1c(C)cc(/C=C/C#N)cc1C`, in data set [1], the pEC50 was 8.24. Besides, the results for the solubility in data set [2] and in data set [5] were 1.32 µg/mL (≈ 3.02 µM) and 8.63 µg/mL (≈ 19.7 µM), respectively. Also, the CC50 in data set [3] was > 9200 nM. For the same compound, the selectivity ratio in [4] is > 1610.
On to `Cc1cc(/C=C/C#N)cc(C)c1Oc1cc(Nc2ccc(C#N)cc2)c(N)cc1CO`, for which the pEC50 was 8.47 in data set [6], 9.28 in data set [1], 9.44 in data set [8] and 8.41 in data set [11]. This compound returned a CLH with Liver microsomes [7] of 230 µL/min/mg. For the same compound, the results for the t1/2 in the data set with Liver microsomes [9] and in the data set on Liver microsomes [10] were 0.5 h and 1.4 h, respectively. The solubility in data set [2] worked out at 3.23 µg/mL (≈ 7.87 µM); in data set [5] it was 21 µg/mL (≈ 51.2 µM). Moreover, it took 16300 nM to reach half-maximal cytotoxicity in data set [3] (CC50). The selectivity ratio in data set [4] was found to be 30800.
`COC(=O)c1cc(N)c(Nc2ccc(C#N)cc2)cc1Oc1c(C)cc(/C=C/C#N)cc1C`: the pEC50 in data set [1] was 8.56. For the same compound, the solubility came out at 1.3 µg/mL (≈ 2.96 µM) in data set [2] and 1.75 µg/mL (≈ 3.99 µM) in data set [5]. In addition, in data set [3], the 50% cytotoxic concentration (CC50) is > 22800 nM. Also, the selectivity ratio in data set [4] was > 8460.
The matching figures for `Cc1cc(/C=C/C#N)cc(C)c1Oc1cc(Nc2ccc(C#N)cc2)c(N)cc1C(=O)O`: 6.64, 117 µg/mL (≈ 276 µM), 4.4 µg/mL (≈ 10.4 µM), 14900 nM and 65.
As for `Cc1cc(/C=C/C#N)cc(C)c1Oc1cc(Nc2ccc(C#N)cc2)c(N)cc1[N+](=O)[O-]`, in the data set on Liver microsomes [7], the CLH worked out at 150 µL/min/mg. Besides, the t1/2 in the data set with Liver microsomes [9] was 0.783 h; in the data set on Liver microsomes [10], 2.32 h. In data set [11], this compound gave a pEC50 of 7.95.
Turning to `Cc1cc(/C=C/C#N)cc(C)c1Oc1cc(Nc2ccc(C#N)cc2)c(N)cc1C(N)=O`, the pEC50 is 8.06 in data set [6], 9.06 in [1], 9.51 in data set [8] and 8.05 in data set [11]. In addition, in the data set with Liver microsomes [7], the CLH was found to be 200 µL/min/mg. The results for the t1/2 in the data set on Liver microsomes [9] and in the data set with Liver microsomes [10] were 0.583 h and 2.03 h, respectively. The solubility in data set [2] was found to be 0.63 µg/mL (≈ 1.49 µM); in [5], 2.1 µg/mL (≈ 4.96 µM). The CC50 in data set [3] was > 23600 nM. Also, the selectivity ratio in data set [4] was > 27100.
For `Cc1cc(/C=C/C#N)cc(C)c1Nc1ccnc(Nc2ccc(C#N)cc2)n1` [RILPIVIRINE], in the data set with Liver microsomes [7], the CLH stood at 200 µL/min/mg. For the same compound, the results for the t1/2 in the data set with Liver microsomes [9] and with Liver microsomes [10] were 0.567 h and 2 h, respectively. Besides, it took 19400 nM to reach half-maximal cytotoxicity in data set [3] (CC50).
